NALP3 yeast inh – blocks the NALP3 inflammasome reconstituted in yeast | Yeast reconstituted NLRP3/ASC/caspase-1, beta-gal luminescence, 24 h | inhibition, % at 10 µM | 330,000 compounds, 0.39% hits;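 active = inhibition of 50% or more; inactive = inhibition below 50%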
L major viab – Leishmania major promastigote growth inhibition. 200,000 compounds, 9% hits. Leishmania major promastigotes, resazurin fluorescence viability. AID 1063. inhibition, % at 10 µM; in the data active = inhibition above about 50%;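 note: promastigotes grown with compound for 44 hours at 28 °C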
NALP1 inh – inhibitors of NALP1 inflammasome in yeast. S. cerevisiae NALP1/ASC/caspase-1 growth, X-gal OD620, 72 h. inhibition, % at 10 µM. 280,000 compounds, 0.61% hits. AID 2071; in the data active = inhibition mostly above about 24%, no sharp cut-off; inactive = mostly below about 32%
Calb FLC – affects C. albicans growth with fluconazole; 300,000 compounds, 0.57% hits; growth inhibition, % (concentration not given with the values); AID 1979; C. albicans CaCi-2 + fluconazole, Alamar Blue growth, 48 h;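 active = growth inhibition above about 58% in most replicates, limit read from the data, passing the limit was not always enough; inconclusive = exactly half the replicates above a set limit; inactive = most replicates below a set limit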;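 note: all wells also contain fluconazole at 8 µg/ml as a sub-toxic cotreatment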
PolyA inh – yeast polyadenylation inhibition. S. cerevisiae SKY197-pL101 polyadenylation reporter, beta-gal luminescence; efflux-impaired pdr1/pdr3 knockout yeast; score 100 = 6 SD above DMSO. activity score, % at 12 µM. 300,000 compounds, 0.02% hits. AID 1875;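 active = lowest replicate activity score at least 50, where 100 means six control SD above control mean; inconclusive = lowest score under 50 but half or more replicates reach 50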;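 note: yeast exposed to compound for 9 h at 30 °C; higher score means more reporter readthrough which indicates perturbed polyadenylation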
T cruzi repl – blocks replication of Trypanosoma cruzi; T. cruzi beta-gal in NIH3T3, luminescence, 90 h; inhibition, % (test concentration not listed); 300,000 compounds, 1.4% hits;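 active = mean inhibition across valid replicates above about 55%, limit read from the data; inconclusive = mean below that limit but half or more replicates reach it; inactive = mean below it, under half of replicates reach it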;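 note: signal also drops with host cell toxicity which is not excluded here; higher percent means less beta-gal luminescence so fewer parasites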
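compound dosing = single 50 nL compound addition per well in DMSO | material = NIH/3T3 host cells with β-galactosidase reporter T. cruzi | input = 5,000 host fibroblasts per well | timing = ≥90 h infection period, 3 h prior cell attachment | read-out basis = percent inhibition of parasite-derived β-gal signal | detection = GalScreen β-gal luminescence, detergent lysis, 60 min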
Each line names hits and unclear results; the compound was inactive in the other large screens. Shown is part of a subset that was picked to be rich in hits.

Cc1nc2ccccc2c(C)c1CC(=O)N(C)CC(=O)Nc1cccc(F)c1	none (no result: L major viab, NALP1 inh)
COc1ccc2cc(C#N)c(SCC(=O)N3CCCC3)nc2c1	L major viab 54.6
Cc1nn(C)c(C)c1NS(=O)(=O)c1cccc(Br)c1	none (no result: L major viab, NALP1 inh, Calb FLC)
Cc1cccc(C2c3[nH]c4ccccc4c3CCN2C(=O)c2ccc(=O)[nH]c2)n1 (stereo unspecified)	none
CC(NC(=O)c1cccc(S(=O)(=O)N2CCc3ccccc32)c1)c1ccco1 (stereo unspecified)	none (no result: L major viab, NALP1 inh, Calb FLC, PolyA inh, T cruzi repl)
CCc1cc(=O)oc2c(C)c(OC(C)C(=O)NCCCn3ccnc3)ccc12 (stereo unspecified)	none (no result: L major viab)
Cn1cc(CN2CCCC(C(=O)c3cc(F)ccc3F)C2)c2ccccc21 (stereo unspecified)	L major viab 87.9
CCn1ncc(CN2CCCC(CNC(=O)c3ccc(F)cc3)C2)c1C (stereo unspecified)	T cruzi repl 73
N#C/C(=C\c1c(N2CCCCC2)nc2ccccn2c1=O)C(=O)NCc1ccco1	L major viab 82.9
COCc1c(C(C)C)nc(C(C)C)c(/C=C/[C@@H](O)C[C@@H](O)CC(=O)O)c1-c1ccc(F)cc1	Calb FLC 112, T cruzi repl 65 (no result: NALP3 yeast inh, L major viab, NALP1 inh)
O=C(CN1CCC(O)(c2ccc3c(c2)OCO3)CC1)OC1CCCCC1	L major viab 97
C/C(=N\Nc1cc(C)nc(-c2ccccc2O)n1)c1ccccc1	T cruzi repl inconclusive
CCCCc1nc2ccccc2c(N)c1CCC (tested in a mixture with another compound)	L major viab 95
CCCCOc1ccc(-c2cc(C(=O)NNC(=S)NCC)c3ccccc3n2)cc1	none
Cc1ccc(NC2=C/C(=N/S(=O)(=O)c3cccs3)c3ccccc3C2=O)cc1	L major viab 99
COc1cc(N/N=C/c2ccccc2O)ncn1	L major viab 82
CCOc1ccc(OCCOc2cccc(C(F)(F)F)c2)cc1	none
CCNC(=S)NNC(=O)c1cc(-c2ccc(OC)cc2)nc2ccccc12	Calb FLC 99
OCCC1CN(Cc2ccc(-c3ccco3)cc2)CCN1Cc1ccsc1 (stereo unspecified)	L major viab 76
Cc1onc(-c2ccccc2)c1-c1csc(N/N=C/c2ccccc2Cl)n1	none (no result: L major viab, T cruzi repl)
CCOC(=O)C1(CCOc2ccccc2)CCN(Cc2cccc(-n3cccn3)c2)CC1	L major viab 93.0
O=C(/C=C/c1ccccc1)NNC(=O)c1cccnc1	none
CC1CCCCC1NC(=O)NC(=O)CCl (stereo unspecified)	L major viab 98, Calb FLC inconclusive
C/C(=N/NC(=O)c1cc2ccccc2cc1O)C1C(=O)c2ccccc2C1=O	L major viab 81
CC1CCCN(C(=O)C2CCN(CC3CC=CCC3)CC2)C1 (stereo unspecified)	L major viab 94
Cn1ncc([N+](=O)[O-])c1C(=O)Nc1ccc(-c2ccccc2)cc1	none (no result: L major viab)
Cc1ccc(S(=O)(=O)CCC(=O)c2ccc(O)cc2O)cc1	L major viab 100
Cc1cccc2sc(NNC(=O)c3ccc(S(=O)(=O)N4CCCC(C)C4)cc3)nc12 (stereo unspecified)	L major viab 96 (no result: NALP3 yeast inh)
CN(Cc1cn(C)c2ccccc12)C(=S)Nc1cc(F)cc(F)c1	L major viab 74.4
CN1CCN(CC(O)(c2ccc(Cl)cc2)c2ccc(Cl)cc2)CC1	L major viab 53
Cc1cc(OCC(=O)Nc2ccc(S(=O)(=O)NC3=NCCCCC3)cc2)c(C(C)C)cc1Cl	L major viab 71
O=C(CC1Nc2ccccc2NC1=O)Nc1cc(Cl)cc(Cl)c1 (stereo unspecified)	L major viab 51, T cruzi repl inconclusive
CN1CCN(C(=O)C2CCCN(S(=O)(=O)c3ccc(Cl)cc3)C2)CC1 (stereo unspecified)	none (no result: L major viab)
Cc1ccc(NC(=O)COC(=O)CCC2CCCC2)c(Br)c1	none (no result: L major viab, NALP1 inh, Calb FLC, PolyA inh, T cruzi repl)
COc1ccc(C(=O)/C=C/C(=O)N(Cc2ccccc2)C(C(=O)NC2CCCCC2)c2ccncc2)c(O)c1 (stereo unspecified)	L major viab 93
CN=c1scc(-c2ccco2)n1/N=C/c1ccc(O)c(O)c1	none
Cc1cccc2sc(NNC(=O)c3ccc(S(=O)(=O)N4CCc5ccccc5C4)cc3)nc12	L major viab 99, T cruzi repl 60
CCN(CC)S(=O)(=O)c1ccc(N2CCOCC2)c(NC(=O)c2[nH]c(C)c(C(C)=O)c2C)c1	none (no result: L major viab, NALP1 inh, Calb FLC, PolyA inh, T cruzi repl)
COc1ccc(CC(=O)OCC(=O)Nc2cccc(Cl)c2)cc1	none
Cc1ccc(N(CC(=O)NCc2ccc3c(c2)OCO3)S(=O)(=O)c2c(C)noc2C)cc1	L major viab 59
Clc1cccc(-c2cc3nc4c(c(N5CCN(c6cnccn6)CC5)n3n2)CCCC4)c1	L major viab 61.6 (no result: PolyA inh, T cruzi repl)
Cc1ccc(N2CCN(S(=O)(=O)N3CCCCC3)CC2)cc1Cl	L major viab 76
CN(C)S(=O)(=O)c1cccc2c1C(=O)c1ccccc1C2=O	none
COc1ccc(NC(=O)c2ccc([N+](=O)[O-])cc2[N+](=O)[O-])c(OC)c1	T cruzi repl 61
CC(NC(=O)COC(=O)c1cn(-c2ccccc2)nc1-c1cccs1)c1ccccc1 (stereo unspecified)	none
Cc1ccc([N+](=O)[O-])cc1NC(=O)Nc1cccc(F)c1	none (no result: L major viab)
CCN(CC)S(=O)(=O)c1ccc2c(c1)nc(SCC(=O)NC1CC1)n2-c1ccccc1OC	L major viab 79.7
Cc1cc2ccccn2c1C(=O)Nc1ccccc1	none
Nc1nc(-c2ccc3c(c2)CCCC3)c(CC(=O)O)s1	NALP1 inh 37 (no result: L major viab)
CN(c1ccccc1)S(=O)(=O)c1cccc(C(=O)NC2CCCCC2)c1	none (no result: L major viab, NALP1 inh, Calb FLC, PolyA inh, T cruzi repl)
CCNC(=O)C12CCC(C)(c3nc4cc(C)c(C)cc4nc31)C2(C)C (stereo unspecified)	none
COc1cc(OC)cc(C(=O)NC(=S)N2CCCCC2c2cccnc2)c1 (stereo unspecified)	T cruzi repl 62 (no result: L major viab)
O=C(Cc1c(F)cccc1Cl)Nc1ccc(S(=O)(=O)N2CCOCC2)cc1	none (no result: L major viab)
CC(C)C(NC(=O)Nc1ccccc1)C(=O)Nc1cccc(S(=O)(=O)N(C)C)c1 (stereo unspecified)	none (no result: L major viab)
NC(=O)C1(N2CCCCC2)CCN(c2nc(-c3ccc(Br)cc3)cs2)CC1	T cruzi repl 60.2
Cc1ccc(NC(=O)COC(=O)CCc2ccccc2)c(Cl)c1	none (no result: L major viab)
COC(=O)C1=C(C)N(CC2CCCO2)C(=O)/C1=C\c1ccc(O)cc1 (stereo unspecified)	none
CCOC(=O)C1=C(CSc2nc3ccccc3s2)NC(=O)NC1c1cc(C)ccc1C (stereo unspecified)	L major viab 60, T cruzi repl inconclusive
COc1cc(NC(=O)Cn2ncc(Cl)c(Cl)c2=O)c(C)cc1[N+](=O)[O-]	L major viab 89.4, T cruzi repl 84.5 (no result: NALP3 yeast inh)
C=C1CCN([C@@H](Cc2ccccc2)C(=O)Nc2ccc(OC)cc2)S(=O)(=O)c2ccccc21	none (no result: L major viab, NALP1 inh)
O=C(C1=C[C@H](c2ccccc2)C[C@H](OCCCCO)O1)N1CCN(Cc2ccc3c(c2)OCO3)CC1	none
CN(C)c1nc(Nc2ccc(F)cc2)nc(Oc2ccc(F)cc2)n1	none (no result: L major viab)
CN(CC(=O)Nc1cccc(F)c1)C(=O)c1ccc(COc2ccccc2)o1	none (no result: L major viab, NALP1 inh)

Assay outcomes (PubChem BioAssay)
